Test results as given in ChEMBL document CHEMBL1128528, “Structure-activity relationships of unsaturated analogues of valproic acid” (J Med Chem, 1995).

Experiments:
[1] = Partition coefficient (logP); format: physicochemical; conditions: octanol/water
How it was run: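 Calculated with CLOGP for the undissociated acid as 1-octanol/water partition coefficient; cis and trans isomers not distinguished.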

Mus musculus [2] = test: Brain concentration after 15 min of administration; format: functional
How it was run: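 Mice (n = 5, or 4 where footnoted) were given an ED50 dose and killed at 15 min. Whole brains were homogenized in 0.32 M sucrose and stored at -78 °C. Sodium octanoate served as internal standard; samples were acidified with HCl and extracted into EtOAc. Acids were quantified as tert-butyldimethylsilyl esters by GC-MS (EI 70 eV, SIM at M+ − 57). Each sample ran in triplicate; values are mean ± SD.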

Mus musculus [3] = test: Anticonvulsant activity against mice after intraperitoneal administration; format: functional; conditions: ip
How it was run: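 Mice, 6 weeks old, eight per dose, received five ip doses of the sodium salt (4 mL/kg). Pentylenetetrazole (85 mg/kg, 10 mL/kg) was given sc at 10 min and animals were watched for 30 min. Unprotected meant a 5 s clonus with loss of balance. ED50 was read from percentage protection vs log(dose). Sedation was scored from activity and muscle tone during handling.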

logP [1]	SMILES	C (Mus musculus [2])	ED50 (Mus musculus [3])
1.22	CC/C=C\C(=O)O	4460 nM/g	7 mmol/kg
3.11	CC/C=C(\CCCC)C(=O)O	140 nM/g	0.87 mmol/kg
2.06	CC/C=C(\CC)C(=O)O	660 nM/g	1.6 mmol/kg
1.22	CC/C=C/C(=O)O	2220 nM/g	6 mmol/kg
1.53	CC/C=C(\C)C(=O)O	1520 nM/g	4.4 mmol/kg
2.59	CC/C=C(\CCC)C(=O)O	260 nM/g	0.84 mmol/kg
2.72	CCCC(CCC)C(=O)O [VALPROIC ACID]	620 nM/g	0.83 mmol/kg

More lines, now with the values behind:

SMILES	logP [1]	C (Mus musculus [2])	ED50 (Mus musculus [3])
O=C(O)C1=CCCC1	1.1	500 nM/g	4.7 mmol/kg
C/C=C\C(=C/CC)C(=O)O	2.22	350 nM/g	0.78 mmol/kg
CC(C)=CC(=O)O	1.09	2710 nM/g	5.2 mmol/kg
C/C=C/C(=C\CC)C(=O)O	2.22	680 nM/g	1.4 mmol/kg
O=C(O)C1=CC2CCC1C2 (stereo unspecified)	1.42	2150 nM/g	2.9 mmol/kg
O=C(O)C=C1CCCC1	1.72	450 nM/g	2.3 mmol/kg
O=C(O)C=C1CCCCCC1	2.84	159 nM/g	0.96 mmol/kg
O=C(O)C=C1CCCCC1	2.28	320 nM/g	1.4 mmol/kg
O=C(O)C=C1CCCCCCC1	3.4	94 nM/g	0.73 mmol/kg
O=C(O)C1=CCCCC1	1.66	1210 nM/g	2.2 mmol/kg
